Results on 51 compounds are retold here after ChEMBL document CHEMBL3351917, “Structure-activity relationship study of 4EGI-1, small molecule eIF4E/eIF4G protein-protein interaction inhibitors” (Eur J Med Chem, 2014).

“And” between values parts separate entries of the source, which are not always exact repeats. Equal values may be shown once. The source made the active and inactive calls. No cut-off for these calls is given here.

T1 sequence (P06730 whole entry): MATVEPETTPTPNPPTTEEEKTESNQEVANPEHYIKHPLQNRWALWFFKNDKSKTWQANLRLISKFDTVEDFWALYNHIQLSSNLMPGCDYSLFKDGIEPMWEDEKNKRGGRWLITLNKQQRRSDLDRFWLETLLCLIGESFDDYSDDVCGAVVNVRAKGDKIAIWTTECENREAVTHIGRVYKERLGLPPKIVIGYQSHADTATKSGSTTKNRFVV

Tested on in the first series: not listed separately
Description: Retention time of the compound in 50 to 100% ACN/Water/0.1%TFA by RP-HPLC analysis. Type of series: physicochemical. To be noted: buffer. Put shortly: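 RP-HPLC run with a 50 to 100% ACN/water/0.1% TFA gradient over 25 min; retention times and isomer ratios taken from the reaction mixture.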
The compound `O=C(O)/C(Cc1ccccc1[N+](=O)[O-])=N\Nc1nc(-c2ccc(C3CCCCC3)cc2)cs1` displayed a Retention_time of 11.636 min.
`O=C(O)/C(Cc1ccccc1[N+](=O)[O-])=N/Nc1nc(-c2ccc(C3CCCCC3)cc2)cs1` yielded a Retention_time of 12.013 min.
The same measure, in the same setting: the figure for `O=C(O)/C(Cc1ccccc1[N+](=O)[O-])=N/Nc1nc(-c2ccc(Cl)c(Cl)c2)cs1` is 8.68 min; for `O=C(O)/C(Cc1ccc(C(=O)O)cc1)=N\Nc1nc(-c2ccc(Cl)c(Cl)c2)cs1` it is 8.13 min; for `O=C(O)/C(Cc1ccc(F)c([N+](=O)[O-])c1)=N\Nc1nc(-c2ccc(Cl)c(Cl)c2)cs1` it is 8.4 min.
Regarding `O=C(O)/C(Cc1ccc([N+](=O)[O-])cc1)=N/Nc1nc(-c2ccc(Cl)c(Cl)c2)cs1`, the Retention_time worked out at 8.16 min.
Still for that read-out and setting: under `O=C(O)/C(Cc1ccccc1[N+](=O)[O-])=N\Nc1nc(-c2ccc(-c3ccccc3)cc2)cs1` stands 7.23 min; under `O=C(O)/C(Cc1cccc([N+](=O)[O-])c1)=N\Nc1nc(-c2ccc(Cl)c(Cl)c2)cs1`, 8.36 min; under `O=C(O)/C(Cc1ccccc1[N+](=O)[O-])=N/Nc1nc(-c2ccc(N3CCOCC3)cc2)cs1`, 15.082 min.
On the same count and under the same terms, the figure for `O=C(O)/C(Cc1ccc(Cl)c([N+](=O)[O-])c1)=N\Nc1nc(-c2ccc(Cl)c(Cl)c2)cs1` is 9.449 min; for `O=C(O)/C(Cc1ccc(O)c([N+](=O)[O-])c1)=N\Nc1nc(-c2ccc(Cl)c(Cl)c2)cs1` it is 7.82 min; for `O=C(O)/C(Cc1ccccc1[N+](=O)[O-])=N/Nc1nc(-c2ccc3ccccc3c2)cs1` it is 7.27 min.
The same measure, in the same setting: the figure for `COc1ccc(C/C(=N/Nc2nc(-c3ccc(Cl)c(Cl)c3)cs2)C(=O)O)cc1[N+](=O)[O-]` is 10.68 min.
`O=C(O)/C(Cc1ccc(O)cc1)=N/Nc1nc(-c2ccc(Cl)c(Cl)c2)cs1` registered a Retention_time of 14.28 min.
Compound `O=C(O)/C(Cc1ccccc1)=N\Nc1nc(-c2ccc(Cl)c(Cl)c2)cs1` registered a Retention_time of 10.56 min.
`O=C(O)/C(Cc1ccccc1[N+](=O)[O-])=N\Nc1nc(-c2ccc(Cl)c(Cl)c2)cs1` yielded a Retention_time of 13.69 min.
On the same count and under the same terms, the figure for `COc1ccc(C/C(=N\Nc2nc(-c3ccc(Cl)c(Cl)c3)cs2)C(=O)O)cc1[N+](=O)[O-]` is 8.007 min; for `O=C(O)/C(Cc1ccc(C(=O)O)cc1)=N/Nc1nc(-c2ccc(Cl)c(Cl)c2)cs1` it is 5.62 min.
Take `O=C(O)/C(Cc1ccc([N+](=O)[O-])cc1)=N\Nc1nc(-c2ccc(Cl)c(Cl)c2)cs1`: the Retention_time was 8.01 min.
`O=C(O)/C(Cc1cccc([N+](=O)[O-])c1)=N/Nc1nc(-c2ccc(Cl)c(Cl)c2)cs1` showed a Retention_time of 7.19 min.
For the compound `O=C(O)/C(Cc1ccc(O)cc1)=N\Nc1nc(-c2ccc(Cl)c(Cl)c2)cs1`, the Retention_time is listed as 14.28 min.
Same read-out and setting: under `O=C(O)/C(Cc1ccc(F)cc1)=N\Nc1nc(-c2ccc(Cl)c(Cl)c2)cs1` stands 7.92 min.
Still for that read-out and setting: the figure for `O=C(O)/C(Cc1ccccc1[N+](=O)[O-])=N\Nc1nc(-c2ccc(N3CCOCC3)cc2)cs1` is 12.32 min; for `O=C(O)/C(Cc1ccc(Cl)cc1)=N\Nc1nc(-c2ccc(Cl)c(Cl)c2)cs1` it is 10.09 min; for `Nc1ccc(C/C(=N/Nc2nc(-c3ccc(Cl)c(Cl)c3)cs2)C(=O)O)cc1[N+](=O)[O-]` it is 15.08 min.
The same measure, in the same setting: the figure for `O=C(O)/C(Cc1ccc(C(F)(F)F)cc1)=N/Nc1nc(-c2ccc(Cl)c(Cl)c2)cs1` is 10.59 min; for `O=C(O)/C(Cc1ccc(Cl)c([N+](=O)[O-])c1)=N/Nc1nc(-c2ccc(Cl)c(Cl)c2)cs1` it is 9.437 min; for `O=C(O)/C(Cc1ccccc1[N+](=O)[O-])=N\Nc1nc(-c2ccc3ccccc3c2)cs1` it is 5.899 min.
The compound `O=C(O)/C(Cc1ccc(C(F)(F)F)cc1)=N\Nc1nc(-c2ccc(Cl)c(Cl)c2)cs1` returned a Retention_time of 10.53 min.
In the case of `O=C(O)/C(Cc1ccc(F)c([N+](=O)[O-])c1)=N/Nc1nc(-c2ccc(Cl)c(Cl)c2)cs1`, the Retention_time was found to be 15.54 min.
In turn, `O=C(O)/C(Cc1ccccc1)=N/Nc1nc(-c2ccc(Cl)c(Cl)c2)cs1` had a Retention_time of 8.7 min.
The same measure, in the same setting: the figure for `O=C(O)/C(Cc1ccc(O)c([N+](=O)[O-])c1)=N/Nc1nc(-c2ccc(Cl)c(Cl)c2)cs1` is 7.82 min.
`O=C(O)/C(Cc1ccc(F)cc1)=N/Nc1nc(-c2ccc(Cl)c(Cl)c2)cs1` displayed a Retention_time of 7.47 min.

Another series concerns the target T1, Eukaryotic translation initiation factor 4E (Homo sapiens, UniProt P06730). Nature of the series: Binding affinity to human full length recombinant GST-tagged eIF4E expressed in Escherichia coli BL21(DE3) by intrinsic tryptophan fluorescence quenching method.
Conditions: not given
As usually defined, the Kd is a measure of binding affinity in units of concentration. Take `Nc1ccc(C/C(=N/Nc2nc(-c3ccc(Cl)c(Cl)c3)cs2)C(=O)O)cc1[N+](=O)[O-]`: the dissociation constant (Kd) was found to be 5.01 µM.
Take `O=C(O)/C(Cc1ccccc1[N+](=O)[O-])=N\Nc1nc(-c2ccc(O)cc2)cs1`: the Kd is 36.6 µM.

Another series deals with T1, Eukaryotic translation initiation factor 4E. Description: Inhibition of eIF4E/eIF4G interaction in human CRL2813 cells assessed as increase in eIF4E/BP1 complex at 30 uM after 6 hrs by Western blotting analysis relative to control. Type of series: cell-based.
Conditions: not given
The method, boiled down: (§1)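 CRL-2813 melanoma cells incubated 6 h with 30 µM compound or DMSO vehicle, harvested, lysed by freeze-thaw; lysate bound to m7GTP-Sepharose 1 h at 4°C, beads washed, eluted with free m7GTP; retentate resolved by SDS-PAGE and immunoblotted for eIF4E, eIF4G (monoclonal) and 4E-BP1 (polyclonal). Blots quantified; mean of three independent pull-downs, error ±S.E.M.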
In general terms: Immunoblotting shows a protein as a band on a membrane.
Take `Nc1ccc(C/C(=N/Nc2nc(-c3ccc(Cl)c(Cl)c3)cs2)C(=O)O)cc1[N+](=O)[O-]`: the inhibition result was “Active”.

Tested on in the next series: not listed separately
Nature of the series: Retention time of the compound in 0 to 70% ACN/Water/0.1%TFA by RP-HPLC analysis. The format is physicochemical. The conditions noted are these: buffer.
Consider `O=C(O)/C(Cc1ccccc1[N+](=O)[O-])=N/Nc1nc(-c2ccccc2)cs1`, for which the Retention_time is 15.796 min and 16.484 min.
`Nc1ccc(-c2csc(N/N=C(\Cc3ccccc3[N+](=O)[O-])C(=O)O)n2)cc1` showed a Retention_time of 11.06 min.
`O=C(O)/C(Cc1ccccc1[N+](=O)[O-])=N\Nc1nc(-c2ccccc2)cs1` returned a Retention_time of 12.958 min.
On the same count and under the same terms, under `Nc1ccc(-c2csc(N/N=C(/Cc3ccccc3[N+](=O)[O-])C(=O)O)n2)cc1` stands 12.98 min; under `O=C(O)/C(Cc1ccccc1[N+](=O)[O-])=N/Nc1nc(-c2ccc(O)cc2)cs1`, 16.48 min.
Same read-out and setting: under `O=C(O)/C(Cc1ccccc1[N+](=O)[O-])=N\Nc1nc(-c2ccc(C(=O)O)cc2)cs1` stands 16.77 min; under `O=C(O)/C(Cc1ccccc1[N+](=O)[O-])=N\Nc1nc(-c2ccc(O)cc2)cs1`, 16.47 min; under `O=C(O)/C(Cc1ccccc1[N+](=O)[O-])=N/Nc1nc(-c2ccc(C(=O)O)cc2)cs1`, 14.54 min.

Tested on in the next series: not listed separately
Nature of the series: Retention time of the compound in 30 to 100% ACN/Water/0.1%TFA by RP-HPLC analysis. The format is physicochemical. The conditions noted are these: buffer. The method, boiled down:
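Reverse-phase HPLC, 30 to 100% ACN/water/0.1% TFA gradient in 25 min; retention times and E/Z ratios determined on the reaction mixture.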
`O=C(O)/C(Cc1ccccc1[N+](=O)[O-])=N/Nc1nc(-c2ccc(Br)cc2)cs1`: the Retention_time came to 10 min.
The same measure, in the same setting: the figure for `Nc1ccc(C/C(=N\Nc2nc(-c3ccc(Cl)c(Cl)c3)cs2)C(=O)O)cc1[N+](=O)[O-]` is 12.3 min; for `Nc1ccc(C/C(=N/Nc2nc(-c3ccc(Cl)c(Cl)c3)cs2)C(=O)O)cc1` it is 5.328 min.
`[N-]=[N+]=Nc1ccc(-c2csc(N/N=C(\Cc3ccccc3[N+](=O)[O-])C(=O)O)n2)cc1` showed a Retention_time of 11.722 min.
The same measure, in the same setting: under `O=C(O)/C(Cc1ccccc1[N+](=O)[O-])=N/Nc1nc(-c2ccc3ccccc3c2)cs1` stands 11.72 min; under `[N-]=[N+]=Nc1ccc(-c2csc(N/N=C(/Cc3ccccc3[N+](=O)[O-])C(=O)O)n2)cc1`, 13.435 min.
Compound `O=C(O)/C(Cc1ccc(C(=O)O)cc1[N+](=O)[O-])=N\Nc1nc(-c2ccc(Cl)c(Cl)c2)cs1` yielded a Retention time of 12.5 min.
`O=C(O)/C(Cc1ccccc1[N+](=O)[O-])=N\Nc1nc(-c2ccc(N3CCCC3)cc2)cs1` (mixture of isomers): the Retention_time is given as 8.828 min.
`O=C(O)/C(Cc1ccccc1[N+](=O)[O-])=N\Nc1nc(-c2ccc(Br)cc2)cs1` came in with a Retention_time of 12.48 min.
`Nc1ccc(C/C(=N/Nc2nc(-c3ccc(Cl)c(Cl)c3)cs2)C(=O)O)cc1[N+](=O)[O-]` returned a Retention_time of 15.09 min.
Compound `O=C(O)/C(Cc1ccc(Br)cc1[N+](=O)[O-])=N/Nc1nc(-c2ccc(Cl)c(Cl)c2)cs1` yielded a Retention_time of 15.542 min.
The same measure, in the same setting: the figure for `O=C(O)/C(Cc1ccc(C(=O)O)cc1[N+](=O)[O-])=N/Nc1nc(-c2ccc(Cl)c(Cl)c2)cs1` is 11.814 min.

In another series the target is T1, Eukaryotic translation initiation factor 4E. Nature of the series: Inhibition of eIF4E/eIF4G interaction in human CRL2813 cells assessed as reduction of eIF4E/eIF4G complex at 30 uM after 6 hrs by Western blotting analysis relative to control. Type of series: cell-based.
Conditions: not given
Put shortly: as §1
`Nc1ccc(C/C(=N/Nc2nc(-c3ccc(Cl)c(Cl)c3)cs2)C(=O)O)cc1[N+](=O)[O-]`: the inhibition result is “Active”.

Tested on in another series: not listed separately
Description: Retention time of the compound in 0 to 100% ACN/Water/0.1%TFA by RP-HPLC analysis. To be noted: buffer. Type of series: physicochemical. Put shortly:
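Reverse-phase HPLC, linear gradient 0 to 100% ACN/water/0.1% TFA over 25 min; isomer retention times and ratios measured in the reaction mixture.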
Take `O=C(O)/C(Cc1ccccc1[N+](=O)[O-])=N/Nc1nc(-c2ccccc2)cs1`: the Retention_time came to 15.8 min.
Regarding `O=C(O)/C(Cc1ccccc1[N+](=O)[O-])=N\Nc1nc(-c2ccccc2)cs1`, the Retention_time was 16.98 min.
Compound `O=C(O)/C(Cc1ccc(O)cc1)=N/Nc1nc(-c2ccc(Cl)c(Cl)c2)cs1` registered a Retention_time of 16.63 min.
Consider `O=C(O)/C(Cc1ccc(O)cc1)=N\Nc1nc(-c2ccc(Cl)c(Cl)c2)cs1`, for which the Retention_time was found to be 18.74 min.
